Laboratory results taken from paper PMC6988732 (The Biochemical journal, 2013).
Changes are numbered by the printed parent chain. Values joined by “and” are separate entries in the source; they are usually repeats but may differ in a detail not shown here. Equal values may be shown once.

Experiments:
[1] = target: T1, PKCθC1B wild-type (Mus musculus, UniProt Q02111); experiment: [3H]PDBu binding assay; conditions: PKCθ C1B WT
T1 sequence (Q02111 232-281): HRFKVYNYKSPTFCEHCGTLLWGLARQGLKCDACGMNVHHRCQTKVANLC
Outline: (§1)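 GST-cleaved mouse PKCθ C1B (residues 232–281), E. coli-expressed, affinity/gel-filtration purified. PEG-precipitation [3H]PDBu binding; Kd from saturable plus linear non-specific fit. Ki: [3H]PDBu at 2–5-fold each construct's Kd, DOG or SAG 1–100000 nM, dried from chloroform with phospholipid, sonicated. PS dependence: total phospholipid 100 μg/ml, PS 0–100%, remainder PC, relative to 100% PS. Means ± S.E.M., three independent experiments.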

[2] = target: T2, PKCθC1B Y239A (Mus musculus, UniProt Q02111, Y239A); experiment: [3H]PDBu binding assay
T2 sequence (Q02111 232-281 Y239A): T1 sequence (Q02111 232-281) with Y8A
Outline: as §1

[3] = target: T3, PKCθC1B T243A (Mus musculus, UniProt Q02111, T243A); experiment: [3H]PDBu binding assay
T3 sequence (Q02111 232-281 T243A): T1 sequence (Q02111 232-281) with T12A
Outline: as §1

[4] = target: T4, PKCθC1B W253G (Mus musculus, UniProt Q02111, W253G); experiment: [3H]PDBu binding assay
T4 sequence (Q02111 232-281 W253G): T1 sequence (Q02111 232-281) with W22G

[5] = target: T5, PKCθC1B L255G (Mus musculus, UniProt Q02111, L255G); experiment: [3H]PDBu binding assay
T5 sequence (Q02111 232-281 L255G): T1 sequence (Q02111 232-281) with L24G
Outline: as §1

[6] = target: T6, PKCθC1B Q258G (Mus musculus, UniProt Q02111, Q258G); experiment: [3H]PDBu binding assay
T6 sequence (Q02111 232-281 Q258G): T1 sequence (Q02111 232-281) with Q27G
Outline: as §1

[7] = target: full-length PKCθ Y239A (Mus musculus, UniProt Q02111, Y239A); experiment: Membrane translocation in HEK-293 cells; format: cell-based; conditions: 250 nM DOG, 2 h
[8] = target: full-length PKCθ T243A (Mus musculus, UniProt Q02111, T243A); experiment: Membrane translocation in HEK-293 cells; format: cell-based; conditions: 250 nM DOG, 2 h
[9] = target: full-length PKCθ W253G (Mus musculus, UniProt Q02111, W253G); experiment: Membrane translocation in HEK-293 cells; format: cell-based; conditions: 250 nM DOG, 2 h
[10] = target: full-length PKCθ L255G (Mus musculus, UniProt Q02111, L255G); experiment: Membrane translocation in HEK-293 cells; format: cell-based; conditions: 250 nM DOG, 2 h
[11] = target: full-length PKCθ Q258G (Mus musculus, UniProt Q02111, Q258G); experiment: Membrane translocation in HEK-293 cells; format: cell-based; conditions: 250 nM DOG, 2 h
Sequence of full-length PKCθ Q258G (Q02111 whole entry Q258G): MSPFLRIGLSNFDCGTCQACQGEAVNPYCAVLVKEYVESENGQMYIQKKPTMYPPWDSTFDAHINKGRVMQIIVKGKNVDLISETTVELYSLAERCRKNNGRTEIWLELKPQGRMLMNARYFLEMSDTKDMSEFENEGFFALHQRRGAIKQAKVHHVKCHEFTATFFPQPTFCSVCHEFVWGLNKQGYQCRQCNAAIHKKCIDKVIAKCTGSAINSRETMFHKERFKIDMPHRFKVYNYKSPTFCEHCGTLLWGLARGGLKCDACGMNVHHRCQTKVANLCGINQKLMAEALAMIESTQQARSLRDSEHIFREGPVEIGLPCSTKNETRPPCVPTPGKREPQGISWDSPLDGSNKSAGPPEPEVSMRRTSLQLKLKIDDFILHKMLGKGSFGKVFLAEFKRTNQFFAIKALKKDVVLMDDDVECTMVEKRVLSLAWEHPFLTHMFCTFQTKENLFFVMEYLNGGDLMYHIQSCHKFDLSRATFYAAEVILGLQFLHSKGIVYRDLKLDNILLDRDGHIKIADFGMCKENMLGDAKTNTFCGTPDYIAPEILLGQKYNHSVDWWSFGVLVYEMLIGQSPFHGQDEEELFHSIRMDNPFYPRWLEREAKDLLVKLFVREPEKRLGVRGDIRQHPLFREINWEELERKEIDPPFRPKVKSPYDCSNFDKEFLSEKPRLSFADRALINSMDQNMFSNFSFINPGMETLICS

Sequence of full-length PKCθ W253G (Q02111 whole entry W253G): as the sequence (Q02111 whole entry Q258G) above, with W253G, G258Q counted along it
Sequence of full-length PKCθ T243A (Q02111 whole entry T243A): as the sequence (Q02111 whole entry Q258G) above, with T243A, G258Q counted along it
Sequence of full-length PKCθ L255G (Q02111 whole entry L255G): as the sequence (Q02111 whole entry Q258G) above, with L255G, G258Q counted along it
Sequence of full-length PKCθ Y239A (Q02111 whole entry Y239A): as the sequence (Q02111 whole entry Q258G) above, with Y239A, G258Q counted along it

CCCCCCCC(=O)OC[C@H](CO)OC(=O)CCCCCCC [DOG, sn-1,2-dioctanoylglycerol]
Ki/Kd ([1]; Ki of the diacylglycerol over Kd of PDBu): 41 | Ki ([1]; competition of [3H]PDBu binding, mean ± S.E.M.): 16.1 ± 0.7 nM | Ki/Kd ([2]; PKCθ C1B Y239A, Ki of the diacylglycerol over Kd of PDBu): 26 | Ki ([2]; PKCθ C1B Y239A, competition of [3H]PDBu binding, mean ± S.E.M.): 86 ± 15 nM | reduction in binding affinity compared with the wild-type ([2]; Y239A vs wild-type PKCθC1B (Kd for PDBu, Ki for DOG/SAG)): 5.34 fold | Ki/Kd ([3]; PKCθ C1B T243A, Ki of the diacylglycerol over Kd of PDBu): 34 | Ki ([3]; PKCθ C1B T243A, competition of [3H]PDBu binding, mean ± S.E.M.): 21.5 ± 1.8 nM | reduction in binding affinity compared with the wild-type ([3]; T243A vs wild-type PKCθC1B (Kd for PDBu, Ki for DOG/SAG)): 1.34 fold | Ki/Kd ([4]; PKCθ C1B W253G, Ki of the diacylglycerol over Kd of PDBu): 159 | Ki ([4]; PKCθ C1B W253G, competition of [3H]PDBu binding, mean ± S.E.M.): 470 ± 69 nM | greater loss of affinity for DOG than for PDBu caused by W253G ([4]; W253G vs wild-type): 4 fold | reduction in binding affinity compared with the wild-type ([4]; W253G vs wild-type PKCθC1B (Kd for PDBu, Ki for DOG/SAG)): 29.2 fold and 29 fold | reduction in binding affinity compared with the wild-type ([5]; L255G vs wild-type PKCθC1B (Kd for PDBu, Ki for DOG/SAG)): 4.72 fold | Ki/Kd ([5]; PKCθ C1B L255G, Ki of the diacylglycerol over Kd of PDBu): 17 | Ki ([5]; PKCθ C1B L255G, competition of [3H]PDBu binding, mean ± S.E.M.): 76 ± 24 nM | Ki/Kd ([6]; PKCθ C1B Q258G, Ki of the diacylglycerol over Kd of PDBu): 3 | Ki ([6]; PKCθ C1B Q258G, competition of [3H]PDBu binding, mean ± S.E.M.): 1840 ± 320 nM | reduction in binding affinity compared with the wild-type ([6]; Q258G vs wild-type PKCθC1B (Kd for PDBu, Ki for DOG/SAG)): 114 fold | reduction in membrane translocation compared with the wild-type [7]: 12.0% | reduction in membrane translocation compared with the wild-type [8]: 8.98% | reduction in membrane translocation compared with the wild-type [9]: 5.9% | reduction in membrane translocation compared with the wild-type [10]: 15.4% | reduction in membrane translocation compared with the wild-type [11]: 15.9%
